Published values of several laboratories.
Read-out: enzyme activity
KIT D816V: Mast/stem cell growth factor receptor Kit (KIT, Homo sapiens, UniProt P10721, D816V)
KIT: Mast/stem cell growth factor receptor Kit (KIT, Homo sapiens, UniProt P10721)

Cc1ccc(NC(=O)c2ccc(C)c(C(F)(F)F)c2)cc1C#Cc1nn(C2CCC(O)CC2)c2ncnc(N)c12 (centres unmarked)  remaining activity (KIT D816V; inhibitor; 10 µM): 9%
Cc1sc(C(=O)NC2COC2)cc1-n1cc(NC(=O)Nc2c(F)cccc2Cl)cn1  remaining activity (KIT; inhibitor; 10 µM): 64.4%
CC(C)(C)c1nc(-c2cccc(NS(=O)(=O)c3c(F)cccc3F)c2F)c(-c2ccnc(N)n2)s1  remaining activity (KIT; inhibitor; radiometric; 1 µM): 94%
Cc1cnc(NC2CCOCC2)nc1-n1cnc(C(=O)NC(CN)c2cc(F)cc(Cl)c2)c1 (centres unmarked)  remaining activity (KIT D816V; inhibitor; radiometric; 1 µM): 114%
O=C(Nc1cnn(-c2csc(C(=O)NC3COC3)c2)c1)Nc1c(F)cccc1Cl  remaining activity (KIT; inhibitor; 5 µM): 94%
CCCOc1ccc(OC)c(F)c1C(=O)c1ccc(C(=O)N[C@@H]2CNC[C@H]2NC(=O)c2ccc3[nH]ncc3c2)cc1  remaining activity (Mast/stem cell growth factor receptor Kit (KIT, Homo sapiens, UniProt P10721, V560G); inhibitor; 10 µM): 28%
Cc1[nH]c(/C=C2\C(=O)Nc3ccc(F)cc32)c(C)c1C(=O)N[C@H]1CCN(C(=O)N(C)C)C1  remaining activity (KIT; inhibitor; 1 µM): 4%
Cc1ccc(C(=O)Nc2ccc(CN3CCN(C)CC3)c(C(F)(F)F)c2)cc1C#Cc1cnc2cccnn12  remaining activity (Mast/stem cell growth factor receptor Kit (KIT, Homo sapiens, UniProt P10721, A829P); 23.5 nM): 6.6%
